Experimental data pooled from the literature.
Lines come from different studies, so protocols differ. pEC50, pIC50, pKd, pKi: −log10 of the molar value.
GPR84: G-protein coupled receptor 84 (GPR84, Homo sapiens, UniProt Q9NQS5)
Peroxisome proliferator-activated receptor alpha: Peroxisome proliferator-activated receptor alpha (Rattus norvegicus, UniProt P37230)

`CC(=O)N[C@H]1CSSC[C@@H](C(=O)N[C@@H](Cc2c[nH]c3ccccc23)C(N)=O)NC(=O)[C@H](Cc2ccccc2)NC(=O)[C@H](CCCNC(=N)N)NC1=O` gave a pIC50 of 5.92 (Melanocortin receptor 3 (MC3R, Homo sapiens, UniProt P41968); ligand displacement, radioligand).
`Cc1cc2nc3c(=O)[nH]c(=O)nc-3n(C[C@H](O)[C@H](O)[C@H](O)COP(=O)(O)OP(=O)(O)OC[C@H]3O[C@@H](n4cnc5c(N)ncnc54)[C@H](O)[C@@H]3O)c2cc1C` gave a pKd of 7.11 (Probable ATP-dependent RNA helicase DDX6 (Homo sapiens, UniProt P26196); binding; lysate).
The pEC50 of `O=c1cc(NCCc2cccs2)[nH]c(=O)[nH]1` is reported as 6.72 (GPR84; cAMP, agonist).
`CCCC[C@H](NC(=O)[C@H](CO)NC(=O)[C@H](Cc1ccc(O)cc1)NC(=O)[C@H](CO)NC(C)=O)C(=O)N[C@@H](CCC(=O)O)C(=O)N[C@@H](Cc1c[nH]cn1)C(=O)N[C@@H](C)C(=O)N[C@@H](CCCNC(=N)N)C(=O)N[C@@H](Cc1c[nH]c2ccccc12)C(=O)NCC(=O)N[C@@H](CCCCN)C(=O)N1CCC[C@H]1C(=O)N[C@H](C(=O)NCC(=O)N[C@@H](CCCCN)C(=O)N[C@@H](CCCCN)C(=O)N[C@@H](CCCNC(=N)N)C(N)=O)C(C)C` has a pEC50 of 8.11 (Melanocyte-stimulating hormone receptor (MC1R, Homo sapiens, UniProt Q01726); cAMP, agonist).
With `CCC(C)N1CCCn2c1nc1c2c(=O)n(C)c(=O)n1C` (centres unmarked) the pKi was less than 5.00 (Adenosine receptor A3 (ADORA3, Homo sapiens, UniProt P0DMS8); ligand displacement, radioligand; cell membranes).
With `Cc1cccc(Nc2cc(Cl)nc(SCC(=O)O)n2)c1C` the pEC50 was 5.02 (Peroxisome proliferator-activated receptor alpha; reporter gene, agonist, luciferase).
`CC(C)c1nc2cc(OCCCCN3CCN(c4cccc5c4OCCN5)CC3)ccc2s1` gave a pEC50 of 8.55 (D(2) dopamine receptor (DRD2, Homo sapiens, UniProt P14416); cAMP, agonist, luciferase).
`CN1CCN(c2ccc(Nc3ncc4cc(C#N)c(=O)n(C5CCCC5)c4n3)cc2)CC1` has a pIC50 of less than 5.00 (Mitogen-activated protein kinase 8 (MAPK8, Homo sapiens, UniProt P45983); enzyme activity, inhibitor).
`CC(C)(C)c1ccc(CCNc2cc(=O)[nH]c(=O)[nH]2)cc1` has a pEC50 of 7.36 (GPR84; cAMP, agonist).
The pEC50 of `Cc1nc(-c2ccc(C(F)(F)F)cc2)sc1C(=O)NCc1ccc(OC(C)(C)C(=O)O)cc1` is reported as 5.66 (Peroxisome proliferator-activated receptor alpha; reporter gene, agonist, luciferase).
`C=CC(=O)Nc1cc(Nc2nccc(-c3cn(C4CC4)c4ccccc34)n2)c(OC)cc1N(C)CCN(C)C` has a pIC50 of 7.76 (Epidermal growth factor receptor (EGFR, Homo sapiens, UniProt P00533, G719C); enzyme activity, inhibitor, TR-FRET).
